# Laboratory results taken from ChEMBL document CHEMBL1136016, “Synthesis, biological activity, and molecular modeling investigation of new pyrazolo[4,3-e]-1,2,4-triazolo[1,5-c]pyrimidine derivatives as human A(3) adenosine receptor antagonists” (J Med Chem, 2002).
# Legend:
# Adenosine receptor A2b [1] = target: T1, Adenosine receptor A2b (Homo sapiens, UniProt P29275); experiment: Displacement of [3H]DPCPX from human Adenosine A2B receptor expressed in HEK293 cells; range 88-165; format: cell-based
# T1 sequence (P29275 whole entry): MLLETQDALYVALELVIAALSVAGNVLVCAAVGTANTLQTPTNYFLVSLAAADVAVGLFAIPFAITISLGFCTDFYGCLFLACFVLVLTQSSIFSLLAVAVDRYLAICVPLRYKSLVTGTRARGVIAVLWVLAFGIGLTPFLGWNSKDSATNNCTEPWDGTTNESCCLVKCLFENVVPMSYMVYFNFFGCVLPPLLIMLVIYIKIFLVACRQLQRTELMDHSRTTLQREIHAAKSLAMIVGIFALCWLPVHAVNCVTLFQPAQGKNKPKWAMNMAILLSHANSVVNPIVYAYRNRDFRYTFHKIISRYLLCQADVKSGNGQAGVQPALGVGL
# Summary of the method: (§1)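 Membranes from HEK-293 cells with human recombinant A2B receptor. Incubation 60 min at 25 °C in 50 mM Tris HCl, 10 mM MgCl2, 1 mM EDTA, 0.1 mM benzamidine, pH 7.4, with 2 IU/mL adenosine deaminase and 40 nM [3H]DPCPX. At least six to eight test concentrations. Nonspecific binding defined with NECA. n = 3-6.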
# Adenosine receptor A3 [2] = target: T2, Adenosine receptor A3 (Homo sapiens, UniProt P0DMS8); experiment: Displacement of [3H]MRE3008-F20 binding at human Adenosine A3 receptor expressed in HEK cells; range 0.82-1.02; format: cell-based, HEK293
# T2 sequence (P0DMS8 whole entry): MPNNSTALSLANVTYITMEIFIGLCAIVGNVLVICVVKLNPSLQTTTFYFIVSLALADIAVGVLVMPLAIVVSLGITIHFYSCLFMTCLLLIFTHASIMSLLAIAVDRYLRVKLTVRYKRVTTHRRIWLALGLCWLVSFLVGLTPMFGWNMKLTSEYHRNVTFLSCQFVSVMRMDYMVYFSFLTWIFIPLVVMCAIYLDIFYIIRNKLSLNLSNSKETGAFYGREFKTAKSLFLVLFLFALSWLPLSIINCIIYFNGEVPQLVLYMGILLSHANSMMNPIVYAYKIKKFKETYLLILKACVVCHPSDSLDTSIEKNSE
# [3] = target: Adenosine receptors; A1 & A3 (Homo sapiens) (UniProt P30542+P0DMS8); experiment: Selectivity ratio (hA1/hA3); format: protein assay
# Adenosine receptor A2a [4] = target: T3, Adenosine receptor A2a (Homo sapiens, UniProt P29274); experiment: Displacement of [3H]SCH-58261 from human Adenosine A2A receptor expressed in HEK293 cells; […]; format: cell-based
# T3 sequence (P29274 whole entry): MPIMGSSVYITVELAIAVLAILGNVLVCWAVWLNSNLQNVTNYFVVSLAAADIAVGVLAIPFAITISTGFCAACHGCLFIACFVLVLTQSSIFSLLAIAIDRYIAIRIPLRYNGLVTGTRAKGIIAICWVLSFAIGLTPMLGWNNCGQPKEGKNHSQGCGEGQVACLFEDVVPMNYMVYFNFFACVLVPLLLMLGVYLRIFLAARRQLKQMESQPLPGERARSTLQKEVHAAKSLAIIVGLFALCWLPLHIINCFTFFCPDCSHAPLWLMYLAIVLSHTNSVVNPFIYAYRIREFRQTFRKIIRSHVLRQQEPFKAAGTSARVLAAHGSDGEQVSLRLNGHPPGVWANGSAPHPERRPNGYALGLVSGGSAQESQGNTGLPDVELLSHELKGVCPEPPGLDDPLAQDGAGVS
# [5] = target: Adenosine receptors; A2b & A3 (Homo sapiens) (UniProt P29275+P0DMS8); experiment: Selectivity ratio (h2B/hA3); format: protein assay
# Adenosine receptor A1 [6] = target: T4, Adenosine receptor A1 (Homo sapiens, UniProt P30542); experiment: Displacement of [3H]DPCPX from human Adenosine A1 receptor expressed in CHO cells; range 222-400; format: cell-based
# T4 sequence (P30542 whole entry): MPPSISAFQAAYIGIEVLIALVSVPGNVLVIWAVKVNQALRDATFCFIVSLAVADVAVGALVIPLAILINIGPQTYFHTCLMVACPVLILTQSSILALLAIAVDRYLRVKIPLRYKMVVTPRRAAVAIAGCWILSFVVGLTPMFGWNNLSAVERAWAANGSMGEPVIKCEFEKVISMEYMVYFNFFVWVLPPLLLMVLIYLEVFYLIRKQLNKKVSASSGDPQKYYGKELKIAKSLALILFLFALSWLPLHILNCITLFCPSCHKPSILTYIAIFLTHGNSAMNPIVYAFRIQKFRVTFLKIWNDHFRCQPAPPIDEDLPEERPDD
# Summary of the method: (§2)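 Human recombinant A1 receptor in CHO cell membranes, resuspended in 50 mM Tris HCl pH 7.4. Displacement run 120 min at 25 °C with 1 nM [3H]DPCPX, 50 µg protein per assay, and at least six to eight test concentrations. Nonspecific binding defined with CHA. Bound and free separated on glass-fiber filters; filter radioactivity counted. n = 3-6.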
# Adenosine receptor A3 [7] = target: T2, Adenosine receptor A3; experiment: Displacement of […] from human Adenosine A3 receptor expressed in CHO cells; format: cell-based
# Summary of the method: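 Membranes of CHO cells stably expressing human A3 receptor (50 µg protein/assay), incubated in duplicate with 1 nM [3H]MRE3008-F20 in 50 mM Tris HCl, 10 mM MgCl2 (pH 7.4) and six to eight ligand concentrations, 120 min at 4 °C. Nonspecific binding was set with 1 µM MRE3008-F20. Separation was by GF/B filtration and scintillation counting; n = 3-6.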
# Adenosine receptor A1 [8] = target: T4, Adenosine receptor A1; experiment: Displacement of [3H]DPCPX from human Adenosine A1 receptor expressed in CHO cells; format: cell-based; summary of the method: as §2
# Adenosine receptor A2b [9] = target: T1, Adenosine receptor A2b; experiment: Displacement of [3H]DPCPX binding at human Adenosine A2B receptor expressed in HEK293 cells; format: cell-based; summary of the method: as §1
# Adenosine receptor A2a [10] = target: T3, Adenosine receptor A2a; experiment: Displacement of [3H]SCH-58261 from human Adenosine A2A receptor expressed in CHO cells; format: cell-based
# Summary of the method: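 Membranes from CHO cells expressing the human receptor (50 µg protein) with [3H]SCH58261 and six to eight competitor concentrations. Incubated 60 min at 25 °C. Nonspecific binding was set with NECA.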
# Adenosine receptor A1 [11] = target: T4, Adenosine receptor A1; experiment: Displacement of [3H]-DPCPX from human Adenosine A1 receptor expressed in CHO cells; range 240-368; format: cell-based
# Adenosine receptor A3 [12] = target: T2, Adenosine receptor A3; experiment: Displacement of [3H]MRE3008-F20 from human Adenosine A3 receptor expressed in HEK cells; range 0.37-0.50; format: cell-based, HEK293
# Adenosine receptor A2a [13] = target: T3, Adenosine receptor A2a; experiment: Displacement of [3H]SCH-58261 from human Adenosine A2A receptor expressed in HEK293 cells; range 91-137; format: cell-based
# Adenosine receptor A2b [14] = target: T1, Adenosine receptor A2b; experiment: Displacement of [3H]DPCPX from human Adenosine A2B receptor expressed in HEK293 cells; range 76-98; format: cell-based
# Summary of the method: (§3)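 HEK-293 membranes expressing the human receptor were incubated 60 min at 25 °C. Six to eight test concentrations were used. Nonspecific binding was set with NECA. n = 3-6.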
# Adenosine receptor A2b [15] = target: T1, Adenosine receptor A2b; experiment: Displacement of [3H]DPCPX from human Adenosine A2B receptor expressed in HEK293 cells (95% confidence limits); format: cell-based; summary of the method: as §3
# Adenosine receptor A3 [16] = target: T2, Adenosine receptor A3; experiment: biochemical
# Adenosine receptor A3 [17] = target: T2, Adenosine receptor A3; experiment: Displacement of [3H]MRE3008-F20 from human Adenosine A3 receptor expressed in HEK cells; range 19-34; format: cell-based, HEK293
# Adenosine receptor A3 [18] = target: T2, Adenosine receptor A3; experiment: Inhibition of IB-MECA agonist-mediated cAMP production in CHO cell membranes expressing human Adenosine A3 receptor; range 130-279; format: functional, cell-based
# Adenosine receptor A1 [19] = target: T4, Adenosine receptor A1; experiment: Displacement of [3H]DPCPX from human Adenosine A1 receptor expressed in CHO cells; range 436-810; format: cell-based; summary of the method: as §2
# Adenosine receptor A2a [20] = target: T3, Adenosine receptor A2a; experiment: Displacement of [3H]SCH-58261 from human Adenosine A2A receptor expressed in HEK293 cells; format: cell-based
SMILES,Ratio [3],Ratio [5],Ki (Adenosine receptor A3 [7]),Ki (Adenosine receptor A1 [8]),Ki (Adenosine receptor A2b [9]),Ki (Adenosine receptor A2a [10]),also measured
CCCCn1cc2c(nc(NC(=O)Nc3ccc(Br)cc3)n3nc(-c4ccco4)nc23)n1,330,133,,,,,Ki (Adenosine receptor A2b [1]): 121 nM; Ki (Adenosine receptor A3 [2]): 0.91 nM; Ki (Adenosine receptor A2a [4]): 66 nM; Ki (Adenosine receptor A1 [6]): 300 nM
CCCn1cc2c(nc(NC(=O)Nc3ccc([N+](=O)[O-])cc3)n3nc(-c4ccco4)nc23)n1,1500,377,0.81 nM,1210 nM,305 nM,1110 nM,
CCCCn1cc2c(nc(NC(=O)Nc3ccc(Cl)cc3)n3nc(-c4ccco4)nc23)n1,698,202,,,,,Ki (Adenosine receptor A1 [11]): 300 nM; Ki (Adenosine receptor A3 [12]): 0.43 nM; Ki (Adenosine receptor A2a [13]): 111 nM; Ki (Adenosine receptor A2b [14]): 87 nM
CCn1cc2c(nc(NC(=O)Cc3ccccc3)n3nc(-c4ccco4)nc23)n1,693,156,,714 nM,,335 nM,Ki (Adenosine receptor A2b [15]): 161 nM; Ki (Adenosine receptor A3 [16]): 1.03 nM
Cn1cc2c(nc(NC(=O)Nc3ccc(S(=O)(=O)O)cc3)n3nc(-c4ccco4)nc23)n1,> 400,> 400,,,> 10000 nM,,Ki (Adenosine receptor A3 [17]): 25 nM; IC50 (Adenosine receptor A3 [18]): 190 nM; Ki (Adenosine receptor A1 [19]): > 10000 nM; Ki (Adenosine receptor A2a [20]): 594 nM
CCCCn1cc2c(nc(NC(=O)Nc3ccc([N+](=O)[O-])cc3)n3nc(-c4ccco4)nc23)n1,1060,96,0.55 nM,584 nM,52 nM,503 nM,
